Results reported in paper PMC3952852 (Molecular Biology of the Cell, 2014).

Legend:
LIMK1 [1] = molecular target: T1, LIMK1 (Homo sapiens, UniProt P53667); format: biochemical; settings: range of inhibitor concentrations
Src = Src (Homo sapiens, UniProt P12931); experiment: in vitro kinase assay, active Src; format: biochemical
ROCK = ROCK (Homo sapiens, UniProt Q13464); experiment: in vitro kinase assay, ROCK; format: biochemical
PAK3 = PAK3 (Homo sapiens, UniProt O75914); experiment: in vitro kinase assay, PAK3; format: biochemical
Sequence of PAK3 (O75914 177-559, species assumed): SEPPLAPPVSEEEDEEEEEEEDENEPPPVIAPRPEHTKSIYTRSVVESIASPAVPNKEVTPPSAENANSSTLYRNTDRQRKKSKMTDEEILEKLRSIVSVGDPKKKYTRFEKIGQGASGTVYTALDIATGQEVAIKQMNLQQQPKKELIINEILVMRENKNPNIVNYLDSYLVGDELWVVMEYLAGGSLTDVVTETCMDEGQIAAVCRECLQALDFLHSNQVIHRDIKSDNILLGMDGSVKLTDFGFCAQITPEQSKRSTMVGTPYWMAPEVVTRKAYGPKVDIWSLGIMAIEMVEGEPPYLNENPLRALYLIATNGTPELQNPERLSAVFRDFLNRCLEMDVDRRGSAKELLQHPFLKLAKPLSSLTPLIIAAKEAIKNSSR

PKCα = PKCα (Homo sapiens, UniProt P17252); experiment: in vitro kinase assay, PKCα; format: biochemical
CaMKIα = CaMKIα (Homo sapiens, UniProt Q14012); experiment: in vitro kinase assay, CaMKIα; format: biochemical
Sequence of CaMKIα (Q14012 1-293, species assumed): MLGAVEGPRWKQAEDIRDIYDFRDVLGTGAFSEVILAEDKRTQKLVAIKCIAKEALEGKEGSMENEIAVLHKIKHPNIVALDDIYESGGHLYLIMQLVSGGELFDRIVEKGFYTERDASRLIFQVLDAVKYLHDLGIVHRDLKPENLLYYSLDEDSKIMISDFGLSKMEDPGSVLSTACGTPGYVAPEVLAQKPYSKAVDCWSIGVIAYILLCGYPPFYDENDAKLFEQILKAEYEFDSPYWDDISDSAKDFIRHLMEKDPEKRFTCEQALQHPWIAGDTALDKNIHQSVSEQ

[2] = system: P-cofilin in N1E-115 cells; experiment: cofilin phosphorylation immunoblot in LIMK1-CFP-overexpressing N1E-115 cells; format: cell-based; settings: 30 min
Jurkat cells [3] = experiment: CXCL12-induced chemotaxis, Transwell, Jurkat cells; format: cell-based; settings: pretreated 30 min, 5 nM CXCL12, 3 h
In short: (§1)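 Cells at 2×10^6 cells/ml in RPMI1640 with 0.5% BSA were pretreated 30 min at room temperature with test compound or vehicle (final 0.3% DMSO). 2×10^5 cells went into the upper well (5-µm pore Transwell). The lower well held RPMI, 0.5% BSA, 5 nM CXCL12 and compound or vehicle. After 3 h at 37°C, migrated cells in the lower well were counted. Mean ± SD of four independent experiments; one-way ANOVA with Dunnett's test.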

JCaM1.6 cells = experiment: CXCL12-induced chemotaxis, Transwell, JCaM1.6 cells; format: cell-based; settings: Lck-deficient JCaM1.6, pretreated 30 min, 5 nM CXCL12, 3 h
In short: as §1

[4] = system: P-cofilin in Jurkat cells; experiment: CXCL12-induced cofilin phosphorylation in Jurkat cells; format: cell-based; settings: 5 nM CXCL12 for 5 min
In short: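 Jurkat cells (RPMI, 10% FCS) were stimulated with 5 nM CXCL12 for 5 min. Lysates in HEPES pH 7.4 lysis/kinase buffer were immunoblotted for P-cofilin, cofilin, P-MAPK and MAPK. P-cofilin was expressed relative to control cells, set at 1.0.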

P-MAPK in Jurkat cells = experiment: CXCL12-induced MAPK phosphorylation in Jurkat cells; format: cell-based; settings: 5 nM CXCL12 for 5 min
In short: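 Jurkat cells grown in RPMI with 10% FCS were stimulated with 5 nM CXCL12 for 5 min, with or without test compound. Cells were lysed in HEPES pH 7.4 lysis/kinase buffer containing NP-40, NaF, Na3VO4 and protease inhibitors. Lysates were immunoblotted for P-MAPK and total MAPK, alongside P-cofilin and cofilin.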

Jurkat cells [5] = experiment: CXCL12-induced lamellipodium formation in Jurkat cells; format: cell-based; settings: Dam 30 min, then 5 nM CXCL12 for 20 min
In short: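 Jurkat cells were given 5 µM test compound or vehicle for 30 min, then 5 nM CXCL12 for 20 min. They were fixed and stained with rhodamine–phalloidin for F-actin, then scored into three classes: large lamellipodia, small lamellipodia, or round without lamellipodium. 200–300 cells were counted per experiment. Class percentages are mean ± SD of three independent experiments.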

MDA-MB-231 cells = experiment: serum-induced Matrigel invasion assay, MDA-MB-231 cells; format: cell-based, human; settings: MDA-MB-231, Matrigel, 15 h
In short: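 MDA-MB-231 cells (2×10^5 cells/ml) were serum-starved 3 h and resuspended in serum-free DMEM. They were pretreated 30 min at room temperature with test compound or vehicle (final 0.3% DMSO). Transwell inserts (8-µm pore) were coated with 50 µg Matrigel for 1 h at 37°C and washed three times with DMEM. 2×10^4 cells were loaded, with serum in the lower chamber. After 15 h, invaded cells on the lower membrane face were counted. Mean ± SD of six independent experiments; Dunnett's test.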

[6] = system: epidermal Langerhans cells; experiment: hapten; format: in vivo, mouse; settings: 20 μM topical
In short: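 BALB/c mice (8–10 wk): each ear painted with 20 µl of 20 µM test compound in 2% DMSO in 1:4 acetone/olive oil, or vehicle. 30 min later, 20 µl 3% TNCB or vehicle applied, ± 20 µM compound; repainted at 12 h; ears taken 24 h post-TNCB. NH4SCN-separated, acetone-fixed epidermal sheets stained with FITC anti-I-Ad; confocal imaging, 15 areas/ear; five experiments, mean ± SD, ANOVA/Dunnett.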

[7] = system: P-cofilin in Vero 2-2 cells; experiment: 2D gel analysis of 32P-labeled phospho-proteins in whole cell lysates; format: cell-based; settings: 10 μM, 5 h
LIMK1 [8] = molecular target: T1, LIMK1; experiment: in vitro kinase assay, LIMK1; format: biochemical; settings: cofilin substrate; for effect on the kinase activity of LIMK1: concentrations of 1–30 μM
Lck = settings: read-out: IC50 for Lck; ref Jayasuriya et al., 1992; cited from earlier work

T1 sequence (P53667 whole entry): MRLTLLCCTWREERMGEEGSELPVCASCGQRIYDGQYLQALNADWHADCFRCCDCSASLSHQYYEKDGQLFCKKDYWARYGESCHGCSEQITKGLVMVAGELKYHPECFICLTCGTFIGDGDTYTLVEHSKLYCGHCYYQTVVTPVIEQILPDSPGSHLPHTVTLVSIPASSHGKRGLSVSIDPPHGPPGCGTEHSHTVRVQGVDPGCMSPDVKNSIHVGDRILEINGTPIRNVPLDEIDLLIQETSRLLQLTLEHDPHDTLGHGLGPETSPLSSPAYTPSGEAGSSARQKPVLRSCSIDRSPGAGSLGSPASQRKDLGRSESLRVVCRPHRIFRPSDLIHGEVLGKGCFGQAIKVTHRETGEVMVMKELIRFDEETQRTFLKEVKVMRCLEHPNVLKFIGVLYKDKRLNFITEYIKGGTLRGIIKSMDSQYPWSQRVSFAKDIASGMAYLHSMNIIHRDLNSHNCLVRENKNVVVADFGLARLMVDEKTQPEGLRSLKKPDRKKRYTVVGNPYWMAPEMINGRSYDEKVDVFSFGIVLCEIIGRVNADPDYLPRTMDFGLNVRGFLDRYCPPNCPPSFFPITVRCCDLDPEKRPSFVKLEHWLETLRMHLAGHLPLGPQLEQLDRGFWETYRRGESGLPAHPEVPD
Sequence of Src (P12931 270-523 limits assumed): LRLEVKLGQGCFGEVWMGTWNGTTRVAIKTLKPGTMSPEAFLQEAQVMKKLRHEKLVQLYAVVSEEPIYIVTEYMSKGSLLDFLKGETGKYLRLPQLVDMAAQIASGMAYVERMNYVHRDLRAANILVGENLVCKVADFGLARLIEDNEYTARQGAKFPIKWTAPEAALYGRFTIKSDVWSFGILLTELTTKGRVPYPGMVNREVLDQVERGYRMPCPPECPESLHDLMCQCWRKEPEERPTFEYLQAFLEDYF
Sequence of ROCK (Q13464 1-727): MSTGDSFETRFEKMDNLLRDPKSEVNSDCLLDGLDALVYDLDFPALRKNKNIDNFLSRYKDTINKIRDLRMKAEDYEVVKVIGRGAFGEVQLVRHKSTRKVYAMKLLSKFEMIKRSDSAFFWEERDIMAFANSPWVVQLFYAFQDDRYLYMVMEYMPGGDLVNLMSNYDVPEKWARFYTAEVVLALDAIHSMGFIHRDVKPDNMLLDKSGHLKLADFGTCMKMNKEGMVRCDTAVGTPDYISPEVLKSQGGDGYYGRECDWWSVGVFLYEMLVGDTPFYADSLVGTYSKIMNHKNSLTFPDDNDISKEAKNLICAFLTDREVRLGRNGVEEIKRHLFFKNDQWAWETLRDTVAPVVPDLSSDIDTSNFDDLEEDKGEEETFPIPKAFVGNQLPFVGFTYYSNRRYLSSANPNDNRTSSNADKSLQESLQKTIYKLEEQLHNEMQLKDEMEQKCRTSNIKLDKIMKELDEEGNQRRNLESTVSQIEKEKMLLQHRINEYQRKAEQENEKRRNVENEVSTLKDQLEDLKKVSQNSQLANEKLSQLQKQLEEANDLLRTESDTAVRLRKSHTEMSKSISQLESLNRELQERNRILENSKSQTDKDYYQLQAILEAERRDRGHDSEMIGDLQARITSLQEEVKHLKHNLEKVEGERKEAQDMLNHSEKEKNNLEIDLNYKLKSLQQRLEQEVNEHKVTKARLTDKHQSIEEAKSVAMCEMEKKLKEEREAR

## COc1c(C=O)c(O)cc2c1C(=O)c1ccccc1C2=O [Dam, 3-hydroxy-1-methoxy-9,10-dioxoanthraquinone-2-carbaldehyde]
LIMK1 [1]
  concentration range inhibiting the kinase activity of LIMK1 in detailed in vitro BiFC assays: 5 to 10 µM
Src
  IC50: > 20 µM
ROCK
  IC50: > 20 µM
PAK3
  IC50: > 20 µM
PKCα
  IC50: > 20 µM
CaMKIα
  IC50: > 20 µM
[2]
  concentration range significantly decreasing P-cofilin level: 5 to 10 µM
Jurkat cells [3]
  concentration range inhibiting CXCL12-induced chemotaxis: 3 to 10 µM
JCaM1.6 cells
  concentration range inhibiting CXCL12-induced chemotaxis: 3 to 10 µM
[4]
  concentration range suppressing CXCL12-induced increase of P-cofilin: 3 to 10 µM
P-MAPK in Jurkat cells
  effect on increase in P-MAPK after CXCL12 stimulation: unaffected
Jurkat cells [5]
  effect on lamellipodium formation after CXCL12 stimulation: fewer cells with large lamellipodial protrusions and more cells with small or no lamellipodial protrusions
MDA-MB-231 cells
  concentration range significantly suppressing serum-induced invasion: 3 to 10 µM
[6]; TNCB
  effect on hapten-induced Langerhans cell size changes: no apparent effect
[6]; no TNCB
  effect on Langerhans cell density of control ears: no effect
[7]
  amount of P-cofilin in treated cells compared with untreated cells: decreased

## NO [Hydroxylamine, hydroxylamine]
LIMK1 [8]; LIMK1-CFP
  effect of hydroxylamine alone on LIMK1 activity: no effect

## Cc1cc(O)c2c(c1)C(=O)c1cc(O)cc(O)c1C2=O [emodin]
LIMK1 [8]
  effect on the kinase activity of LIMK1: no appreciable effect
Lck
  IC50: 18.5 µM

## O=C1c2c(O)ccc(O)c2C(=O)c2c(NCCNCCO)ccc(NCCNCCO)c21 [mitoxantrone]
LIMK1 [8]
  effect on the kinase activity of LIMK1: no appreciable effect
